pIC50: −log10 of the molar value. Numbered stars: 1 amine (or outer) side, 2 acyl side, 3 side chain; on linkers, the order of the positions; unused ones are H or OH. Square brackets hold non-standard residues; d marks the D form. Peptide text beside a SMILES is read from it. X7 = CCNC(=N)NCCC[C@H](N)C(=O)/N=C(/N)NCCC[C@H](N[*:1])C(=O)[*:2]; X9 = NC1=NCCN1CCC[C@H](N[*:1])C(=O)[*:2]; Tle = CC(C)(C)[C@H](N)C(=O)O; hLys = NCCCCC[C@H](N)C(=O)O Some results are limits rather than exact numbers.

In ChEMBL document CHEMBL1145090, “In vitro analysis of stable, receptor-selective neurotensin[8-13] analogues” (J Med Chem, 2003) one finds half-life and IC50 data, which are given here for 21 molecules.

Data set [1] can be described thus: Plasma half life in rat serum. Format: ADME, organism-based.
In data set [2] the target is Neurotensin receptor type 1 (Homo sapiens, UniProt P30989). In words: Evaluated for binding affinity by inhibiting binding of [125I]-Tyr(3)-NT to human Neurotensin receptor 1.
The target in a further data set is T1, Sortilin (Homo sapiens, UniProt Q99523).
T1 sequence (Q99523 whole entry): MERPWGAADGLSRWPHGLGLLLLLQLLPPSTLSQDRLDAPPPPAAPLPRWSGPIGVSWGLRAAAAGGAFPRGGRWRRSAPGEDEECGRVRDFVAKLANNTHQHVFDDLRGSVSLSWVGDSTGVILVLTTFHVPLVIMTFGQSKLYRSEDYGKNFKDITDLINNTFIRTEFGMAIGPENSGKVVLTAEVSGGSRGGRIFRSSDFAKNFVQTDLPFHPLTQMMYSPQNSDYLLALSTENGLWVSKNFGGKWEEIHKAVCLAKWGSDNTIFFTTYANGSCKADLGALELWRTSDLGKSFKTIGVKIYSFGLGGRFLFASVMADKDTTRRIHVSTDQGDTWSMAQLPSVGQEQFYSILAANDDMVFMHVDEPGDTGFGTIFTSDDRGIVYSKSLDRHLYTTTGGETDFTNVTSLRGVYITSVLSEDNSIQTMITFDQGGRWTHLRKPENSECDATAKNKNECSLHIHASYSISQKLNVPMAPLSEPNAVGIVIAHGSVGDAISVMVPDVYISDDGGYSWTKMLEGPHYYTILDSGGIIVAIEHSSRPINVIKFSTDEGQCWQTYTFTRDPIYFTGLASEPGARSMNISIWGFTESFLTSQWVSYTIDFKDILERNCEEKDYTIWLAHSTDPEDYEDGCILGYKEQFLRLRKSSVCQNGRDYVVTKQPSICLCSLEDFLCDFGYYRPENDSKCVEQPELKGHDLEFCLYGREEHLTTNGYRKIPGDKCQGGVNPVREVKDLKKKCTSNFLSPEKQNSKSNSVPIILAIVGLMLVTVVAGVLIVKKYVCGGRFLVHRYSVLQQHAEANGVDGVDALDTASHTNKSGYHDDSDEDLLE
In words: Evaluated for binding affinity by inhibiting binding of [125I]Tyr(3)-NT to human Neurotensin receptor 3. The essentials: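 Whole cells (2 × 10^5) transiently expressing human NTR-3, ~60 h post-transfection. Equilibrated 10 min in Earle's Tris-HEPES pH 7.5 with 0.1% glucose and 0.1% BSA, then incubated 30 min at 37 °C with 0.4 nM 125I-Tyr(3)-NT, 0.8 mM 1,10-phenanthroline and increasing peptide. Washed, lysed in 0.1 N NaOH, gamma-counted. Nonspecific binding with 1 µM NT. IC50 taken.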

Data set [3] has as its target Neurotensin receptor type 2 (Homo sapiens, UniProt O95665). In words: Evaluated for binding affinity by inhibiting binding of [125I]Tyr(3)-NT to human Neurotensin receptor 2.

Sequence of Neurotensin receptor type 2 (O95665 whole entry): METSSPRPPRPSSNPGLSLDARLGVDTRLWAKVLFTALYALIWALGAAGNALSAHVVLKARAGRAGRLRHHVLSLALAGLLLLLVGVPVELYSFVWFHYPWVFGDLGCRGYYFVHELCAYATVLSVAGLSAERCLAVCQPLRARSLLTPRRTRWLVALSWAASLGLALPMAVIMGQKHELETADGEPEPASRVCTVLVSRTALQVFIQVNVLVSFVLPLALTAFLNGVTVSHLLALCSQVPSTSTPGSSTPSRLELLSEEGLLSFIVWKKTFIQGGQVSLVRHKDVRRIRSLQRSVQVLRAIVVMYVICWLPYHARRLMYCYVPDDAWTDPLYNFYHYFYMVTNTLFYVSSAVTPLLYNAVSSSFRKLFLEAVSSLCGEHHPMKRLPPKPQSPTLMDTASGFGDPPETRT
Sequence of Neurotensin receptor type 1 (P30989 whole entry): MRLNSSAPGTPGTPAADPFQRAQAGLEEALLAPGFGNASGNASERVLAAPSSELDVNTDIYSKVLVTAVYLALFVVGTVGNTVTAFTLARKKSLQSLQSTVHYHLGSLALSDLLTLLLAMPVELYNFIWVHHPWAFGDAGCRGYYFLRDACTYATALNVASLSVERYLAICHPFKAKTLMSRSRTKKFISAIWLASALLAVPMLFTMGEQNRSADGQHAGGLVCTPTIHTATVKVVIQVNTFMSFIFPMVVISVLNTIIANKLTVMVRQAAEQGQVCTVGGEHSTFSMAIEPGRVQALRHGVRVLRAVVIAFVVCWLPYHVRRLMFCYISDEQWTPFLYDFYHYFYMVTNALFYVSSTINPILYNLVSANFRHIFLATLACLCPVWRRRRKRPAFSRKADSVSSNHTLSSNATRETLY

Molecule `CC(C)C[C@H](NC(=O)[C@@H](NC(=O)[C@H](Cc1ccc(O)cc1)NC(=O)[C@@H]1CCCN1C(=O)[C@H](CCCNC(=N)N)NC(=O)[C@@H](N)CCCCCN)C(C)(C)C)C(=O)O` (H-[hLys]RPY[Tle]L-OH) came in with a half-life in data set [1] greater than 24 h. The pIC50 in data set [2] is 8.24.
Take `CC[C@H](C)[C@H](NC(=O)[C@H](Cc1ccc(O)cc1)NC(=O)[C@@H]1CCCN1C(=O)[C@@H](N)CCC/N=C(/N)NC(=O)[C@@H](N)CCCCN(C)C)C(=O)N[C@@H](CC(C)C)C(=O)O`: the results for the pIC50 (at Sortilin; in data set [3]; in data set [2]) were 5.79, 8.55 and 9.40, respectively. Besides, the half-life in data set [1] amounted to 2.12 h.
Take `CCNC(=N)NCCC[C@H](N)C(=O)/N=C(/N)NCCC[C@H](N)C(=O)N1CCC[C@H]1C(=O)N[C@@H](Cc1ccc(O)cc1)C(=O)N[C@H](C(=O)N[C@@H](CC(C)C)C(=O)O)[C@@H](C)CC` (H-[X7]PYIL-OH): the pIC50 was 6.32 at Sortilin and 9.52 in data set [3].
Regarding `CC[C@H](C)[C@H](NC(=O)[C@H](Cc1ccc(O)cc1)NC(=O)[C@@H]1CCCN1C(=O)[C@@H](N)CCCNC(=N)NC(=O)[C@@H](N)CCCCC[N+](C)(C)C)C(=O)N[C@@H](CC(C)C)C(=O)O`, the pIC50 at Sortilin was 6.26; in data set [3] it was 8.51; in data set [2] it was 9.29. For the same molecule, the half-life in data set [1] was found to be 1.72 h.
For `CC[C@H](C)[C@H](NC(=O)[C@H](Cc1ccc(O)cc1)NC(=O)[C@@H]1CCCN1C(=O)[C@H](CCCNC(=N)N)NC(=O)[C@@H](N)CCCNC(=N)N)C(=O)N[C@@H](CC(C)C)C(=O)O`, the half-life in data set [1] worked out at 0.0983 h.
On to `CC[C@H](C)[C@H](NC(=O)[C@H](Cc1ccc(O)cc1)NC(=O)[C@@H]1CCCN1C(=O)[C@@H](N)CCC/N=C(/N)NC(=O)[C@@H](N)CCCCCNC)C(=O)N[C@@H](CC(C)C)C(=O)O`, for which the pIC50 on Sortilin is 6.40; in data set [3], 8.16; in data set [2], 9.28. Besides, the half-life in data set [1] came to 3.52 h.
Taken in the same sequence, the figures for `CC(C)C[C@H](NC(=O)[C@@H](NC(=O)[C@H](Cc1c[nH]c2ccccc12)NC(=O)[C@@H]1CCCN1C(=O)[C@@H](N)CCCN=C(N)NC(=O)[C@@H](N)CCCCCN)C(C)(C)C)C(=O)O` (H-R(hLys)PW[Tle]L-OH) were 4.27, 6.30, 6.88 and greater than 24 h.
`CC[C@H](C)[C@H](NC(=O)[C@H](Cc1ccc(O)cc1)NC(=O)[C@@H]1CCCN1C(=O)[C@@H](N)CCCN=C(N)NC(=O)[C@@H](N)CCCCN)C(=O)N[C@@H](CC(C)C)C(=O)O`: the pIC50 is 6.29 on Sortilin, 8.68 in data set [3] and 9.52 in data set [2]. Besides, the half-life in data set [1] is 2.27 h.
With `CC[C@H](C)[C@H](NC(=O)[C@H](Cc1ccc(O)cc1)NC(=O)[C@@H]1CCCN1C(=O)[C@H](CCCNC(=N)N)NC(=O)[C@@H](N)CCCN1CCN=C1N)C(=O)N[C@@H](CC(C)C)C(=O)O` (H-[X9]RPYIL-OH), the half-life in data set [1] was 0.275 h.
Turning to `CC[C@H](C)[C@H](NC(=O)[C@H](Cc1ccc(O)cc1)NC(=O)[C@@H]1CCCN1C(=O)[C@@H](N)CCC/N=C(/N)NC(=O)[C@@H](N)CCCCNC)C(=O)N[C@@H](CC(C)C)C(=O)O`, the pIC50 on Sortilin was 5.94; in data set [3], 8.74; in data set [2], 9.47. The half-life in data set [1] turned out to be 2.13 h.
Regarding `CC(C)C[C@H](NC(=O)[C@@H](NC(=O)[C@H](Cc1ccc(O)cc1)NC(=O)[C@@H]1CCCN1C(=O)[C@@H](N)CCCN=C(N)NC(=O)[C@@H](N)CCCCCN)C(C)(C)C)C(=O)O` (H-R(hLys)PY[Tle]L-OH), the pIC50 was 5.40 at Sortilin and 7.95 in data set [3].
As to `CC[C@H](C)[C@H](NC(=O)[C@H](Cc1ccc(O)cc1)NC(=O)[C@@H]1CCCN1C(=O)[C@@H](N)CCC/N=C(/N)NC(=O)[C@@H](N)CCCCCN)C(=O)N[C@@H](CC(C)C)C(=O)O`, the results for the pIC50 (at Sortilin; in data set [3]; in data set [2]) were 5.92, 9.15 and 9.42, respectively. In data set [1], this molecule came in with a half-life of 2.55 h.
Molecule `CC[C@H](C)[C@H](NC(=O)[C@H](Cc1ccc(O)cc1)NC(=O)[C@@H]1CCCN1C(=O)[C@H](CCCNC(=N)N)NC(=O)[C@@H](N)CCCN=C(N)NC)C(=O)N[C@@H](CC(C)C)C(=O)O` registered a half-life in data set [1] of 0.237 h.
As for `CC[C@H](C)[C@H](NC(=O)[C@H](Cc1ccc(O)cc1)NC(=O)[C@@H]1CCCN1C(=O)[C@@H](N)CCC/N=C(/N)NC(=O)[C@@H](N)CCCN1CCN=C1N)C(=O)N[C@@H](CC(C)C)C(=O)O`, the pIC50 at Sortilin was 6.23; in data set [3] it was 9.64.
Take `CC[C@H](C)[C@H](NC(=O)[C@H](Cc1ccc(O)cc1)NC(=O)[C@@H]1CCCN1C(=O)[C@@H](N)CCC/N=C(/N)NC(=O)[C@@H](N)CCCN=C(N)N)C(=O)N[C@@H](CC(C)C)C(=O)O`: the values for the pIC50 (at Sortilin; in data set [3]; in data set [2]) were 5.76, 9.05 and 9.40, respectively. The molecule further yielded a half-life in data set [1] of 2.9 h.
Regarding `CC[C@H](C)[C@H](NC(=O)[C@H](Cc1ccc(O)cc1)NC(=O)[C@@H]1CCCN1C(=O)[C@@H](N)CCCN=C(N)NC(=O)[C@@H](N)CCCN=C(N)NC)C(=O)N[C@@H](CC(C)C)C(=O)O`, the pIC50 was 6.14 at Sortilin and 9.17 in data set [3].
Taken in the same sequence, the figures for `CC[C@H](C)[C@H](NC(=O)[C@H](Cc1ccc(O)cc1)NC(=O)[C@@H]1CCCN1C(=O)[C@@H](N)CCCN=C(N)NC(=O)[C@@H](N)CCCNC)C(=O)N[C@@H](CC(C)C)C(=O)O` were 6.19 and 8.46.
As for `CC[C@H](C)[C@H](NC(=O)[C@H](Cc1ccc(O)cc1)NC(=O)[C@@H]1CCCN1C(=O)[C@@H](N)CCC/N=C(/N)NC(=O)[C@@H](N)CCCCCN(C)C)C(=O)N[C@@H](CC(C)C)C(=O)O`, the results for the pIC50 (at Sortilin; in data set [3]; in data set [2]) were 6.15, 8.46 and 9.55, respectively. The molecule also had a half-life in data set [1] of 2.1 h.
The molecule `CCNC(=N)NCCC[C@H](N)C(=O)N[C@@H](CCCNC(=N)N)C(=O)N1CCC[C@H]1C(=O)N[C@@H](Cc1ccc(O)cc1)C(=O)N[C@H](C(=O)N[C@@H](CC(C)C)C(=O)O)[C@@H](C)CC` had a half-life in data set [1] of 0.525 h.
With `CC[C@H](C)[C@H](NC(=O)[C@H](Cc1ccc(O)cc1)NC(=O)[C@@H]1CCCN1C(=O)[C@@H](N)CCCN=C(N)NC(=O)[C@@H](N)CCCN)C(=O)N[C@@H](CC(C)C)C(=O)O`, the results for the pIC50 (at Sortilin; in data set [3]; in data set [2]) were 5.85, 8.52 and 9.23, respectively. The half-life in data set [1] was 2.23 h.
`CC[C@H](C)[C@H](NC(=O)[C@H](Cc1ccc(O)cc1)NC(=O)[C@@H]1CCCN1C(=O)[C@@H](N)CCC/N=C(/N)NC(=O)[C@@H](N)CCCN(C)C)C(=O)N[C@@H](CC(C)C)C(=O)O`: the negative logarithm of the IC50 (pIC50) at Sortilin is 6.32; in data set [3], 8.29.

One may read the half-life as the time needed for the level to fall by half in the phase considered. A lower half-life goes with rapid decline. A word on the pIC50: it is −log10 of the IC50, conventionally taken in molar units. A high value points to a small IC50.
